≈ marks a conversion by molar mass, not a printed value.
Columns and labels:
[1] = tested on: Plasmodium falciparum; assay: Antimalarial activity against chloroquine-sensitive Plasmodium falciparum 3D7A infected in type A rhesus-positive human erythrocytes assessed as [3H]hypoxanthine incorporation after 48 hrs by scintillation counting; assay type: functional, organism-based
How it was run: (§1)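 Modified semiautomated microdilution: compounds dissolved in DMSO, diluted in RPMI 1640 with 10% v/v human plasma, serial 1:2 dilutions in triplicate. Infected erythrocytes at 3% hematocrit, 0.25−0.55% parasitemia. [3H]hypoxanthine at 12.5−16 μCi/mL final. Incubated 48 h, 37 °C, in 5% O2/3% CO2/92% N2. Harvested on fiberglass strips, scintillation counted. IC50 by nonlinear regression of concentration−response curves.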

[2] = tested on: Plasmodium falciparum; assay: Antimalarial activity against chloroquine-resistant Plasmodium falciparum W2 infected in type A rhesus-positive human erythrocytes assessed as [3H]hypoxanthine incorporation after 48 hrs by scintillation counting; assay type: functional, organism-based; how it was run: as §1
[3] = tested on: Plasmodium falciparum; assay: Ratio of IC50 for azithromycin to compound IC50 for chloroquine-sensitive Plasmodium falciparum 3D7A infected in type A rhesus-positive human erythrocytes assessed as [3H]hypoxanthine incorporation after 48 hrs by scintillation counting; assay type: functional
[4] = tested on: Plasmodium falciparum; assay: Ratio of IC50 for azithromycin to compound IC50 for chloroquine-resistant Plasmodium falciparum W2 infected in type A rhesus-positive human erythrocytes assessed as [3H]hypoxanthine incorporation after 48 hrs by scintillation counting; assay type: functional
[5] = tested on: HepG2; assay: Cytotoxicity against human HepG2 cells after 24 hrs by MTS assay; assay type: cell-based; conditions: HepG2, 24 h
How it was run: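 Hep G2 cells were kept in RPMI 1640 with 10% FBS at 37 °C and 5% CO2. Wells held 50000 cells and received 1:2 serial dilutions of compound (DMSO stock diluted in medium) for 24 h. MTS reagent was then added for 2 h, absorbance was read at 490 nm, and IC50 was taken from response curves.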

[6] = Selectivity ratio of IC50 for human HepG2 cells to IC50 for chloroquine-sensitive Plasmodium falciparum 3D7A; assay type: ADME, cell-based; conditions: HepG2 cells versus Plasmodium falciparum 3D7A, read-out: Ratio IC50
How it was run: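 Selectivity is the HepG2 IC50 divided by the P. falciparum IC50. For HepG2, 50000 cells per well in RPMI 1640 with 10% FBS were exposed to 1:2 serial dilutions for 24 h at 37 °C, 5% CO2. MTS was added for 2 h and absorbance read at 490 nm. Parasite IC50 came from the 48 h [3H]hypoxanthine assay.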

[7] = tested on: Streptococcus pneumoniae; assay: Antibacterial activity against Streptococcus pneumoniae isolate SP030 by broth microdilution method; assay type: functional
How it was run: (§2)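 Standard broth microdilution MIC against macrolide-sensitive strains. For streptococci, 5% horse serum replaced lysed horse blood in the broth, and inocula were grown on Columbia agar with 5% sheep blood. S. aureus was grown on Mueller–Hinton agar.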

[8] = tested on: Streptococcus pyogenes; assay: Antibacterial activity against Streptococcus pyogenes isolate 3565 by broth microdilution method; assay type: functional; how it was run: as §2
[9] = tested on: Staphylococcus aureus; assay: Antibacterial activity against Staphylococcus aureus ATCC 13709 by broth microdilution method; assay type: functional; how it was run: as §2
[10] = Aqueous solubility of the compound at pH 4; assay type: physicochemical
[11] = Selectivity ratio of IC50 for human HepG2 cells to IC50 for chloroquine-sensitive Plasmodium falciparum 3D7A; conditions: HepG2 cells versus Plasmodium falciparum 3D7A

SMILES | IC50 [1] [nM] | IC50 [2] [nM] | Ratio IC50 [3] | Ratio IC50 [4] | IC50 [5] [nM] | selectivity ratio [6] | MIC [7] [µg/mL] | MIC [8] [µg/mL] | MIC [9] [µg/mL] | solubility [10] [µg/mL] | selectivity ratio [11]
CC[C@H]1OC(=O)[C@H](C)[C@@H](O[C@H]2C[C@@](C)(OC)[C@@H](O)[C@H](C)O2)[C@H](C)[C@@H](O[C@@H]2O[C@H](C)C[C@H](N(C)C)[C@H]2OCCCNC(=O)CNc2ccnc3cc(Cl)ccc23)[C@](C)(O)C[C@@H](C)CN(C)[C@H](C)[C@@H](O)[C@]1(C)O | 14 | 9 | 3 | 3 | 28000 | 132 | > 64 | > 64 | > 64 | > 10000 | 132
CC[C@H]1OC(=O)[C@H](C)[C@@H](O[C@H]2C[C@@](C)(OC)[C@@H](O)[C@H](C)O2)[C@H](C)[C@@H](O[C@@H]2O[C@H](C)C[C@H](N(C)C)[C@H]2OCCCNC(=O)CNc2ccnc3ccccc23)[C@](C)(O)C[C@@H](C)CN(C)[C@H](C)[C@@H](O)[C@]1(C)O | 119 | 68 | 3 | 3 | > 100000 | 132 | > 64 | > 64 | > 64 | > 10000 | 132
CC[C@H]1OC(=O)[C@H](C)[C@@H](O)[C@H](C)[C@@H](O[C@@H]2O[C@H](C)C[C@H](N(C)C)[C@H]2OCCCNC(=O)CNc2ccnc3cc(Cl)ccc23)[C@](C)(O)C[C@@H](C)CN(C)[C@H](C)[C@@H](O)[C@]1(C)O | 138 | 84 | 3 | 3 | > 100000 | 132 | > 64 | > 64 | > 64 | > 10000 | 132
CC[C@H]1OC(=O)[C@H](C)[C@@H](O)[C@H](C)[C@@H](O[C@@H]2O[C@H](C)C[C@H](N(C)C)[C@H]2OCCCNC(=O)CNc2ccnc3ccccc23)[C@](C)(O)C[C@@H](C)CN(C)[C@H](C)[C@@H](O)[C@]1(C)O | 1660 | 815 | 3 | 3 | – | 132 | – | – | – | > 10000 | 132
CC[C@H]1OC(=O)[C@H](C)[C@@H](O[C@H]2C[C@@](C)(OC)[C@@H](O)[C@H](C)O2)[C@H](C)[C@@H](O[C@@H]2O[C@H](C)C[C@H](N(C)C)[C@H]2OCCCNC(=O)CCCNc2ccnc3cc(Cl)ccc23)[C@](C)(O)C[C@@H](C)CN(C)[C@H](C)[C@@H](O)[C@]1(C)O | 29 | 19 | 3 | 3 | 50000 | 132 | > 64 | > 64 | > 64 | > 10000 | 132
CC[C@H]1OC(=O)[C@H](C)[C@@H](O[C@H]2C[C@@](C)(OC)[C@@H](O)[C@H](C)O2)[C@H](C)[C@@H](O[C@@H]2O[C@H](C)C[C@H](N(C)C)[C@H]2OCCCNC(=O)CCCNc2ccnc3ccccc23)[C@](C)(O)C[C@@H](C)CN(C)[C@H](C)[C@@H](O)[C@]1(C)O | 220 | 135 | 3 | 3 | > 100000 | 132 | > 64 | > 64 | > 64 | > 10000 | 132
CC[C@H]1OC(=O)[C@H](C)[C@@H](O)[C@H](C)[C@@H](O[C@@H]2O[C@H](C)C[C@H](N(C)C)[C@H]2OCCCNC(=O)CCCNc2ccnc3cc(Cl)ccc23)[C@](C)(O)C[C@@H](C)CN(C)[C@H](C)[C@@H](O)[C@]1(C)O | 402 | 224 | 3 | 3 | 75000 | 132 | > 64 | > 64 | > 64 | > 10000 | 132
CC[C@H]1OC(=O)[C@H](C)[C@@H](O[C@H]2C[C@@](C)(OC)[C@@H](O)[C@H](C)O2)[C@H](C)[C@@H](O[C@@H]2O[C@H](C)C[C@H](N(C)C)[C@H]2OCCCNc2ccnc3cc(Cl)ccc23)[C@](C)(O)C[C@@H](C)CN(C)[C@H](C)[C@@H](O)[C@]1(C)O | 21 | 10 | 3 | 3 | 45000 | 132 | 64 (≈ 66.1 µM) | 64 (≈ 66.1 µM) | > 64 | > 10000 | 132
CC[C@H]1OC(=O)[C@H](C)[C@@H](O[C@H]2C[C@@](C)(OC)[C@@H](O)[C@H](C)O2)[C@H](C)[C@@H](O[C@@H]2O[C@H](C)C[C@H](N(C)C)[C@H]2OCCCNc2ccnc3ccccc23)[C@](C)(O)C[C@@H](C)CN(C)[C@H](C)[C@@H](O)[C@]1(C)O | 64 | 35 | 3 | 3 | 80000 | 132 | 32 (≈ 34.3 µM) | 32 (≈ 34.3 µM) | 16 (≈ 17.1 µM) | > 10000 | 132
CC[C@H]1OC(=O)[C@H](C)[C@@H](O)[C@H](C)[C@@H](O[C@@H]2O[C@H](C)C[C@H](N(C)C)[C@H]2OCCCNc2ccnc3cc(Cl)ccc23)[C@](C)(O)C[C@@H](C)CN(C)[C@H](C)[C@@H](O)[C@]1(C)O | 37 | 25 | 3 | 3 | 83000 | 132 | > 64 | > 64 | > 64 | > 10000 | 132
CC[C@H]1OC(=O)[C@H](C)[C@@H](O[C@H]2C[C@@](C)(OC)[C@@H](O)[C@H](C)O2)[C@H](C)[C@@H](O[C@@H]2O[C@H](C)C[C@H](N(C)C)[C@H]2OCCC(=O)NCCNc2ccnc3cc(Cl)ccc23)[C@](C)(O)C[C@@H](C)CN(C)[C@H](C)[C@@H](O)[C@]1(C)O | 18 | 13 | 3 | 3 | 18000 | 132 | 64 (≈ 62.5 µM) | 64 (≈ 62.5 µM) | 64 (≈ 62.5 µM) | > 10000 | 132
CC[C@H]1OC(=O)[C@H](C)[C@@H](O[C@H]2C[C@@](C)(OC)[C@@H](O)[C@H](C)O2)[C@H](C)[C@@H](O[C@@H]2O[C@H](C)C[C@H](N(C)C)[C@H]2OCCCNCc2ccnc3ccccc23)[C@](C)(O)C[C@@H](C)CN(C)[C@H](C)[C@@H](O)[C@]1(C)O | 141 | 78 | 3 | 3 | 45000 | 132 | > 64 | > 64 | > 64 | > 10000 | 132
CC[C@H]1OC(=O)[C@H](C)[C@@H](O)[C@H](C)[C@@H](O[C@@H]2O[C@H](C)C[C@H](N(C)C)[C@H]2OCCCN(C)Cc2cnc3ccccc3c2)[C@](C)(O)C[C@@H](C)CN(C)[C@H](C)[C@@H](O)[C@]1(C)O | 1290 | 311 | 3 | 3 | > 100000 | – | > 64 | > 64 | > 64 | > 10000 | –
CC[C@H]1OC(=O)[C@H](C)[C@@H](O)[C@H](C)[C@@H](O[C@@H]2O[C@H](C)C[C@H](N(C)C)[C@H]2OCCCNCc2cnc3ccccc3c2)[C@](C)(O)C[C@@H](C)CN(C)[C@H](C)[C@@H](O)[C@]1(C)O | 1370 | 286 | 3 | 3 | > 100000 | – | > 64 | > 64 | > 64 | > 10000 | –
CC[C@H]1OC(=O)[C@H](C)[C@@H](O[C@H]2C[C@@](C)(OC)[C@@H](O)[C@H](C)O2)[C@H](C)[C@@H](O[C@@H]2O[C@H](C)C[C@H](N(C)C)[C@H]2O)[C@](C)(O)C[C@@H](C)CN(C)[C@H](C)[C@@H](O)[C@]1(C)O [AZITHROMYCIN] | – | – | – | – | – | 132 | ≤ 0.125 | ≤ 0.125 | 0.5 (≈ 0.668 µM) | – | 132
CCN(CC)CCCC(C)Nc1ccnc2cc(Cl)ccc12 (centres undefined) [CHLOROQUINE] | – | – | – | – | – | – | > 64 | > 64 | > 64 | – | –

— ChEMBL document CHEMBL2040808, “Design, synthesis, and in vitro activity of novel 2'-O-substituted 15-membered azalides” (J Med Chem, 2012)
